Data as given in ChEMBL document CHEMBL1133686, “6-Aminoquinolones as new potential anti-HIV agents” (J Med Chem, 2000).
Several values for one entry are separate records, joined by “and”; a condition that tells them apart may be missing. Equal values may be shown once.

Legend:
[1] = tested on: C8166; experiment: Selectivity index in HIV-1 infected C8166 (human CD4) cells.; assay type: functional
Summary of the method: (§1)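 Selectivity index in C8166 cells, computed as the ratio of TC50 (concentration reducing cell growth by 50%) to EC50 (concentration reducing supernatant reverse transcriptase activity by 50% in HIV-1 IIIB-infected cultures).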

[2] = tested on: Human immunodeficiency virus 1; experiment: In vitro antiviral activity against HIV-1 IIIB in C8166 (human CD4) cells.; assay type: functional, organism-based; details: Human immunodeficiency virus 1, C8166
Summary of the method: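 HIV-1 IIIB infection of C8166 cells, compounds from DMSO stocks of 25 mM or higher. EC50 is the drug concentration (μM) reducing reverse transcriptase activity of culture supernatants by 50%. Syncytium formation, gp120 ELISA and cytopathic-effect reduction were also scored. Values are the mean of at least three experiments run in triplicate.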

[3] = tested on: C8166 (human); experiment: In vitro toxicity to C8166 (human CD4) cells.
[4] = tested on: Herpes simplex virus 1; experiment: Antiviral activity determined against herpes simplex virus type 1 (HSV-1) in vero cells; details: Herpes simplex virus 1, Vero
[5] = Toxicity which reduces cell growth by 50% against herpes simplex virus type 1 (HSV-1) in vero cells
[6] = Selectivity index expressed as ratio of TC50 (HIV-1) to EC50 (HIV-1) in C8166 cells; assay type: functional; summary of the method: as §1

Compound	SI [1]	EC50 [2]	TC50 [3]	EC50 [4]	TC50 [5]	SI [6]
COc1ccc(N2CCN(c3cc4c(cc3N)c(=O)c(C(=O)O)cn4C(C)(C)C)CC2)cc1	1.4	9.5 µM	13.8 µM	–	–	–
COc1ccccc1N1CCN(c2cc3c(cc2N)c(=O)c(C(=O)O)cn3C(C)(C)C)CC1	6 and 9	3.2 µM	20 µM	33 µM	300 µM	–
CC(C)(C)n1cc(C(=O)O)c(=O)c2cc(F)c(N3CCN(c4ccccn4)CC3)cc21	5	7.5 µM	40 µM	–	–	–
CC(C)(C)n1cc(C(=O)O)c(=O)c2cc(N)c(N3CCN(c4ncccn4)CC3)cc21	4	9.48 µM	42.6 µM	–	–	–
CC(C)(C)n1cc(C(=O)O)c(=O)c2cc(N)c(N3CCN(c4ccc(F)cc4)CC3)cc21	1.2	8.44 µM	10.7 µM	–	–	–
CCOC(=O)c1cn(C(C)(C)C)c2cc(N3CCN(c4ccccn4)CC3)c(N)cc2c1=O	1.5	51.2 µM	77.9 µM	> 300 µM	>300 µM	–
Cc1c(N2CCc3ccccc3C2)c(N)cc2c(=O)c(C(=O)O)cn(C3CC3)c12	5	80 µM	400 µM	–	–	–
Cn1cc(C(=O)O)c(=O)c2cc(N)c(N3CCN(c4ccccn4)CC3)cc21	70	0.1 µM	7 µM	30 µM	270 µM	70
Cc1c(N2CCC(C)CC2)c(N)cc2c(=O)c(C(=O)O)cn(C3CC3)c12	4	20 µM	80 µM	–	–	–
Nc1cc2c(=O)c(C(=O)O)cn(C3CC3)c2cc1N1CCN(c2ccccn2)CC1	–	0.7 µM	9 µM	38 µM	95 µM	–
CCOC(=O)c1cn(C)c2cc(N3CCN(c4ccccn4)CC3)c(N)cc2c1=O	1.5	37 µM	57 µM	> 300 µM	>300 µM	–
Cc1c(N2CCN(c3ccccn3)CC2)c(N)cc2c(=O)c(C(=O)O)cn(C)c12	6	7.5 µM	46.2 µM	–	–	–
Cn1cc(C(=O)O)c(=O)c2cc(F)c(N3CCN(c4ccccn4)CC3)cc21	5	1.3 µM	7 µM	–	–	–
Nc1cc2c(=O)c(C(=O)O)cn(N3CCN(c4ccccn4)CC3)c2cc1Cl	>2	500 µM	>1000 µM	–	–	–
CNc1cc2c(=O)c(C(=O)O)cn(C)c2cc1N1CCN(c2ccccn2)CC1	5	3.5 µM	19.5 µM	–	–	–
O=C(O)c1cn(C2CC2)c2cc(N3CCN(c4ccccn4)CC3)c(F)cc2c1=O	13	5 µM	65 µM	–	–	–
CC(C)(C)n1cc(C(=O)O)c(=O)c2cc(N)c(N3CCN(c4ccccn4)CC3)cc21	4	2 µM	8.1 µM	82 µM	290 µM	–
CC(C)(C)n1cc(C(=O)O)c(=O)c2cc(N)c(N3CCc4ccccc4C3)cc21	2	40 µM	80 µM	–	–	–
O=C(O)c1cn(C2CC2)c2cc(N3CCNCC3)c(F)cc2c1=O [CIPROFLOXACIN]	1.6	100 µM	160 µM	–	–	–
CN1CCN(c2c(F)cc3c(=O)c(C(=O)O)cn4c3c2SCC4)CC1 [RUFLOXACIN]	2	200 µM	400 µM	–	–	–
Cc1cn([C@H]2C[C@H](N=[N+]=[N-])[C@@H](CO)O2)c(=O)[nH]c1=O [ZIDOVUDINE]	25000	0.02 µM	500 µM	–	–	–
